The record followed here is ChEMBL document CHEMBL4699573, “Design, Synthesis, and Pharmacological Evaluation of Analogues Derived from the PLEV Tetrapeptide as Protein-Protein Interaction Modulators of Voltage-Gated Sodium Channel 1.6” (J Med Chem, 2020).

Each structure is given as a SMILES string. Active and inactive are the calls of the source. The rule behind the calls is not given here. Residues, ends and D or L forms follow the SMILES beside them. *: point of attachment. Adamantane1carbonyl = O=C(C12CC3CC(CC(C3)C1)C2)*; Pyrrolidide = C1CCN(*)C1; Cbz = O=C(OCc1ccccc1)*; OcHex = C1CCC(O*)CC1; OtBu = CC(C)(C)O*; OAll = C=CCO*; OPr = CCCO*

The target of data set [1] is T1, Fibroblast growth factor 14 (Homo sapiens) (UniProt Q92915).
T1 sequence (whole entry): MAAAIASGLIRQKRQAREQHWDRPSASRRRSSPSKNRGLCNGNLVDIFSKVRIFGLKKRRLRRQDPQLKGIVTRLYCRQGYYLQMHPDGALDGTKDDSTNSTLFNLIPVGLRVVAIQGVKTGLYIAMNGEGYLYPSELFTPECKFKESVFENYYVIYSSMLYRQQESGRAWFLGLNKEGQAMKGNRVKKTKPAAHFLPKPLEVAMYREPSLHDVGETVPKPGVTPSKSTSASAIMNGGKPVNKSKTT
As to the kind of experiment: Binding affinity to human recombinant FGF14 expressed in Escherichia coli BL21 assessed as dissociation rate constant by SPR analysis. The note with it: filed as modulator. The method, boiled down:
(§1)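 Biacore T100 runs with FGF14 (17,896 RU) or Nav1.6 C-tail (6,800 RU) amine-coupled on CM5 at pH 5.5. Compounds at 0.195–200 μM in PBS, 0.005% Tween-20, 2% DMSO; 50 μL/min at 25 °C. 120 s association, 150 s dissociation, DMSO calibration, blank subtraction. Rates from a Langmuir 1:1 fit; KD averages the kinetic and steady-state values. At least duplicate experiments.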

Data set [2] deals with T1, Fibroblast growth factor 14 (Homo sapiens). Nature of the data set: Binding affinity to human recombinant FGF14 expressed in Escherichia coli BL21 assessed as association rate constant by SPR analysis. The note with it: filed as modulator. The method, boiled down: as §1
A short description of data set [3]: Modulation of recombinant human FGF141b (1 to 252 residues)-recombinant human Nav1.6 C-terminal tail (1763 to 1976 residues) protein-protein interaction expressed in HEK293 cells measured at 2 mins interval for 20 mins by split-luciferase complementation assay. The data set is classed as cell-based. An outline of the steps: (§2)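 Double-stable HEK293 line expressing CLuc-FGF14 and CD4-Nav1.6-C-tail-NLuc, kept on G418 and puromycin. Cells seeded for 24 h, then given compound for 1 h in serum-free, phenol red-free DMEM/F12 with a final 0.5% DMSO: 50 μM for screening, 0.25–100 μM over eight concentrations for dose-response; n = 4. D-luciferin added and read every 2 min for 20 min at 37 °C. Peak luminescence expressed as percent of per-plate DMSO mean (n = 32). IC50 from four-parameter nonlinear fit. At least 3 experiments.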

For data set [4], the target named is T2, Sodium channel protein type 8 subunit alpha (Homo sapiens, UniProt Q9UQD0). As to the kind of experiment: Binding affinity to human recombinant Nav1.6 C-terminal domain expressed in Escherichia coli BL21 assessed as dissociation constant by SPR analysis. The method, boiled down: as §1
Target sequence in this assay (Q9UQD0 whole entry, the tested form may be a part): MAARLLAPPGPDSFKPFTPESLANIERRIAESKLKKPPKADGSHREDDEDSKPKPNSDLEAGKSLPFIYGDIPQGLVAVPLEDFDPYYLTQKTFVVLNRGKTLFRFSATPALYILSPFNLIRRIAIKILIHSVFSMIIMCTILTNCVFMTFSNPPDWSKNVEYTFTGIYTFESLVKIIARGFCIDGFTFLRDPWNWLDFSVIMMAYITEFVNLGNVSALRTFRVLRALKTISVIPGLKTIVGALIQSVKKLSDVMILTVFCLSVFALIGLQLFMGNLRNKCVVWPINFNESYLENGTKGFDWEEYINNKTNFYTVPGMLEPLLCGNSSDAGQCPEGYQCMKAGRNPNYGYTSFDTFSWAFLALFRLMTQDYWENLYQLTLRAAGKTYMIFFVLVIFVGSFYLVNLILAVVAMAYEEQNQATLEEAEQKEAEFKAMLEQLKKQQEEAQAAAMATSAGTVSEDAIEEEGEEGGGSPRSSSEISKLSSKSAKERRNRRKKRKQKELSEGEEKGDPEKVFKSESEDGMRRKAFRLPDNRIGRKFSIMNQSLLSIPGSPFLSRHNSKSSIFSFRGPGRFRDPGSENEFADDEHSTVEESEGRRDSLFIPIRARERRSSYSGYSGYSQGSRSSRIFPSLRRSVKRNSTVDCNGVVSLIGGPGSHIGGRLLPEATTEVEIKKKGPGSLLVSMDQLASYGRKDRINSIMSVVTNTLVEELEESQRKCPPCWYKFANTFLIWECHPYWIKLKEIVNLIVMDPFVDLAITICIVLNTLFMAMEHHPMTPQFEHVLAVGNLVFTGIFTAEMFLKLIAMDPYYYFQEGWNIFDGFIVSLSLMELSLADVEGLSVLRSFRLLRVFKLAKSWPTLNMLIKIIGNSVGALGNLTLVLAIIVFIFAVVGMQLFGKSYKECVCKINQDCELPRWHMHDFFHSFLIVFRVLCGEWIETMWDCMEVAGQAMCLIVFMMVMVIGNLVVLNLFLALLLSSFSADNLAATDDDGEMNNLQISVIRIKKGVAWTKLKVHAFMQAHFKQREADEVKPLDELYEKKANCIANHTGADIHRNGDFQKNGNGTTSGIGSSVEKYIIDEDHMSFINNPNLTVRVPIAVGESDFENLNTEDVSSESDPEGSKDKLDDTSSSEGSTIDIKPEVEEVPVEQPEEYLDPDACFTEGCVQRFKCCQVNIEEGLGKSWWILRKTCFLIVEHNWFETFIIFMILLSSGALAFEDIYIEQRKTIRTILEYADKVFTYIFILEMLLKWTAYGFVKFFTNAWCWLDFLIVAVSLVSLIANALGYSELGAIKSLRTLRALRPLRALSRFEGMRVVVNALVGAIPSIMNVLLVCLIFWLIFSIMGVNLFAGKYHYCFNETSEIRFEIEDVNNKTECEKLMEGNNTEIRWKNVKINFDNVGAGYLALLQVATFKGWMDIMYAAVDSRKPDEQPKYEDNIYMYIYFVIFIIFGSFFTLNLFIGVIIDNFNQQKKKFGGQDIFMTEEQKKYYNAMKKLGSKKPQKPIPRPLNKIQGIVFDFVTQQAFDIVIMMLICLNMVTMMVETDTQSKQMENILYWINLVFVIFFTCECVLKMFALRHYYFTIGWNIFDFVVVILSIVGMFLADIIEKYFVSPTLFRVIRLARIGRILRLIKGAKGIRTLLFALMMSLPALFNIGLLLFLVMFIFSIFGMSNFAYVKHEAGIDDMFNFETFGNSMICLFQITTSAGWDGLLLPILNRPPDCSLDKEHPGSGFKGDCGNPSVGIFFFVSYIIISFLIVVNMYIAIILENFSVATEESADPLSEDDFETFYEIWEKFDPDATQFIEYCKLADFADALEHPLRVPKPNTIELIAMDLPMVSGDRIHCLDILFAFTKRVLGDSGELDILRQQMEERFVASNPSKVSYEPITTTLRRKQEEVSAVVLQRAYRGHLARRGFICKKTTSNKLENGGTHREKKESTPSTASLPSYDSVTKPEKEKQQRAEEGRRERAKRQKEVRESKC
Data set [5] concerns the target T1, Fibroblast growth factor 14 (Homo sapiens). As to the kind of experiment: Binding affinity to human recombinant FGF14 expressed in Escherichia coli BL21 assessed as assessed as induction of protein denaturation by measuring change in melting temperature at 50 uM by fluorescent dye based thermal shift assay. The settings on record: filed as modulator.
Data set [6] has as its system HEK293. As to the kind of experiment: Modulation of recombinant human FGF141b (1 to 252 residues)-recombinant human Nav1.6 C-terminal tail (1763 to 1976 residues) protein-protein interaction expressed in HEK293 cells measured at 2 mins interval for 20 mins by split-luciferase complementation assay relative to control. The note with it: filed as modulator, time min 2-20. The data set is classed as cell-based. The method, boiled down:
as §2

Data set [7] concerns the target T2, Sodium channel protein type 8 subunit alpha. Nature of the data set: Binding affinity to human recombinant Nav1.6 C-terminal domain expressed in Escherichia coli BL21 assessed as association rate constant by SPR analysis. The settings on record: filed as modulator. An outline of the steps: as §1
Target sequence in this assay (Q9UQD0 whole entry, looked up, the tested form may be a part): as the sequence (Q9UQD0 whole entry, the tested form may be a part) above
Data set [8] shares this target. Nature of the data set: Binding affinity to human recombinant Nav1.6 C-terminal domain expressed in Escherichia coli BL21 assessed as dissociation rate constant by SPR analysis. The settings on record: filed as modulator. The method, boiled down:
as §1
Target sequence in this assay (Q9UQD0 whole entry, looked up, the tested form may be a part): as the sequence (Q9UQD0 whole entry, the tested form may be a part) above

For data set [9], the system named is HEK293. As to the kind of experiment: Cytotoxicity against HEK293 cells assessed as reduction in cell viability measured after 18 hrs by celltiter-blue assay. The note with it: human, hek293, 18 h.
Data set [10] concerns the target T3, Fibroblast growth factor 14 (Homo sapiens, UniProt Q92915).
T3 sequence (Q92915 whole entry): T1 sequence (whole entry)
As to the kind of experiment: Binding affinity to human recombinant FGF14 expressed in Escherichia coli BL21 assessed as dissociation constant by SPR analysis. An outline of the steps: as §1

Data set [11] concerns HEK293. Nature of the data set: Inhibition of full-length Photinus pyralis luciferase transfected in HEK293 cells at 25 uM incubated for 1 hrs by split-luciferase complementation assay. Type of data set: cell-based. An outline of the steps:
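HEK293 cells transfected with full-length Photinus pyralis luciferase, then treated 1 h with 25 μM compound (n = 4) or 0.5% DMSO (n = 32). Luminescence read after D-luciferin addition, as in the LCA, normalized to per-plate DMSO controls. One-way ANOVA with Dunnett's test.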

Data set [12] concerns HEK293. As to the kind of experiment: Modulation of recombinant human FGF141b (1 to 252 residues)-recombinant human Nav1.6 C-terminal tail (1763 to 1976 residues) protein-protein interaction expressed in HEK293 cells assessed as relative luminescence value at 50 uM measured at 2 mins interval for 20 mins by split-luciferase complementation assay relative to control. Type of data set: cell-based. The settings on record: filed as modulator, time min 2-20. The method, boiled down: as §2

The target of data set [13] is T2, Sodium channel protein type 8 subunit alpha. As to the kind of experiment: Binding affinity to human recombinant Nav1.6 C-terminal domain expressed in Escherichia coli BL21 assessed as assessed as induction of protein denaturation by measuring change in melting temperature at 10 uM by fluorescent dye based thermal shift assay. The settings on record: filed as modulator, dose 50.0 µM.
Target sequence in this assay (Q9UQD0 whole entry, looked up, the tested form may be a part): as the sequence (Q9UQD0 whole entry, the tested form may be a part) above

`C=CCOC(=O)[C@@H](NC(=O)[C@H](CCC(=O)OC(C)(C)C)NC(=O)[C@H](CC(C)C)NC(=O)[C@@H]1CCCN1C(=O)C12CC3CC(CC(C3)C1)C2)C(C)C` (Adamantane1carbonyl-PLE(OtBu)V-OAll): the K was 9.32 10^-3/s in [1], 1.79 10^4/M/s in data set [2], 6.16 10^6/M/s in data set [7] and 2.73 10^-3/s in data set [8]. Also, in [3], the IC50 turned out to be 11.5 µM. Moreover, the dissociation constant Kd is greater than 200 µM in [4] and 1.31 µM in data set [10]. For the same compound, the figures for the ΔTm in data set [5] and in data set [13] were -4.55 °C and 0.04 °C, respectively. In addition, in data set [6], the Efficacy was found to be 95.5%. Further, the Activity result is “Non-Toxic” in [9] and 5% in data set [12]. In addition, the inhibition result in data set [11] was “inactive”.
Take `CCOC(=O)[C@@H](NC(=O)[C@H](CCC(=O)OC(C)(C)C)NC(=O)[C@H](CC(C)C)NC(=O)[C@@H]1CCCN1C(=O)C12CC3CC(CC(C3)C1)C2)C(C)C` (Adamantane1carbonyl-PLE(OtBu)V-OEt): the K in [1] was 2.05 10^-2/s; in data set [2], 2.17 10^2/M/s; in data set [7], 2.64 10^3/M/s; in data set [8], 1.22 10^-2/s. Besides, the IC50 in data set [3] is 13.3 µM. For the same compound, the figures for the Kd in data set [4] and in [10] were 67.3 µM and 9.47 µM, respectively. Further, in [6], the Efficacy is 82.3%.
For the compound `CCCOC(=O)[C@@H](NC(=O)[C@H](CCC(=O)OC(C)(C)C)NC(=O)[C@H](CC(C)C)NC(=O)[C@@H]1CCCN1C(=O)C12CC3CC(CC(C3)C1)C2)C(C)C` (Adamantane1carbonyl-PLE(OtBu)V-OPr), the K in [1] is 2.04 10^-2/s; in data set [2], 2.89 10^2/M/s; in [7], 3.4 10^2/M/s; in [8], 4.92 10^-2/s. Further, the half-maximal inhibitory concentration (IC50) in data set [3] came out at 22.5 µM. The Kd in [4] was 90.1 µM; in data set [10], 11.4 µM. Besides, in data set [6], the Efficacy worked out at 83.3%.
For `CC(C)C[C@H](NC(=O)[C@@H]1CCCN1C(=O)C12CC3CC(CC(C3)C1)C2)C(=O)N[C@@H](CCC(=O)OC(C)(C)C)C(=O)N[C@H](C(=O)OC1CCCCC1)C(C)C` (Adamantane1carbonyl-PLE(OtBu)V-OcHex), the K in data set [1] was 1.39 10^-2/s; in [2] it was 7.35 10^3/M/s; in data set [7] it was 7.16 10^5/M/s; in [8], 1.7 10^-4/s. For the same compound, the half-inhibitory concentration (IC50) in data set [3] was found to be 35.3 µM. Also, the dissociation constant Kd in [4] is greater than 200 µM; in data set [10], 7.02 µM. Further, the ΔTm was -2.21 °C in data set [5] and 0.43 °C in [13]. Besides, the Efficacy in data set [6] is 69.9%. In addition, the Activity entry in data set [9] was “Non-Toxic”; in data set [12], 43.4%. The inhibition entry in [11] is “inactive”.
Regarding `CC(C)C[C@H](NC(=O)[C@@H]1CCCN1C(=O)C12CC3CC(CC(C3)C1)C2)C(=O)N[C@@H](CCC(=O)OC(C)(C)C)C(=O)N[C@H](C(=O)OC(C)(C)C)C(C)C` (Adamantane1carbonyl-PLE(OtBu)V-OtBu), the K in data set [1] was 5.8 10^-3/s; in data set [2], 1.62 10^3/M/s; in data set [7] it was 8.29 10^5/M/s; in data set [8], 7.94 10^-3/s. Further, in data set [3], the IC50 was found to be 33.9 µM. In addition, the equilibrium dissociation constant (Kd) in data set [4] is greater than 200 µM; in data set [10] it was 6.94 µM. In addition, the figures for the shift in melting temperature (ΔTm) in [5] and in data set [13] were -0.89 °C and -0.13 °C, respectively. Besides, the Efficacy in [6] was 92.1%. Also, the values for the Activity result in data set [9] and in data set [12] were “Non-Toxic” and 33.6%, respectively. Further, the inhibition result in data set [11] is “inactive”.
For the compound `CC(C)C[C@H](NC(=O)[C@@H]1CCCN1C(=O)OCc1ccccc1)C(=O)N[C@@H](CCC(=O)OC(C)(C)C)C(=O)N[C@H](C(=O)N1CCCC1)C(C)C` (Cbz-PLE(OtBu)V-Pyrrolidide), the K is 9.91 10^-4/s in [1] and 4.61 10^2/M/s in [2]. For the same compound, the half-inhibitory concentration (IC50) in [3] was found to be 33.4 µM. The ΔTm in data set [5] was 3.38 °C; in data set [13] it was -0.48 °C. Also, in data set [6], the Efficacy is 96.9%. Moreover, the results for the Activity entry in data set [9] and in [12] were “Non-Toxic” and 14%, respectively. Also, in data set [10], the dissociation constant (Kd) turned out to be 189 µM. Also, in [11], the inhibition entry is “inactive”.
